Experimental data from different studies.
Compare with care: the assays were run in different laboratories.
Target: Cyclin-dependent kinase-like 1 (CDKL1, Homo sapiens, UniProt Q00532)

Structure (SMILES) | assay | conditions | remaining binding
Cc1nccc(COC(=O)N2C[C@@H]3[C@@H](CNC(=O)c4ccc5[nH]nnc5c4)[C@@H]3C2)n1 | cell-free assay, competition with immobilised ligand | 1 µM | 81%
O=C(NCCCN1CCOCC1)c1ccc(Nc2nccc(-c3cc4ccccc4s3)n2)cc1 | binding, competition with immobilised ligand | 1 µM | 54%
C[C@H]1CCN(c2nccc(-c3cnn4ncccc34)n2)C1 | binding | 1 µM | 62%
CNC(=O)Nc1ccc2c(c1)CC[C@@]21OC(=O)N(CC(=O)N(Cc2ccc(F)cc2)[C@@H](C)C(F)(F)F)C1=O | binding, competition with immobilised ligand | 1 µM | 86%
Nc1ncc2c(n1)-c1c([nH]c3ccc(C#CC4CC4)cc13)CCCC2 | binding, competition with immobilised ligand | 1 µM | 81%
CNCc1ccccc1-c1csc([C@@H](C)Nc2nc(C)nc3cc(OC)c(OC)cc23)c1 | cell-free assay, competition with immobilised ligand | 1 µM | 93%
c1cncc(-c2cccc(Nc3nccc(NC4CCCCC4)n3)c2)c1 | binding, competition with immobilised ligand | 10 µM | 70%
CCS(=O)(=O)c1cc2cc(C[C@](O)(CC(C)(C)c3ccc(F)cc3C(N)=O)C(F)(F)F)[nH]c2cn1 | cell-free assay, competition with immobilised ligand | 1 µM | 81%
O=C(NCCCN1CCOCC1)c1ccc(Nc2ncc(Cl)c(-c3ccc(Cl)s3)n2)cc1 | binding, competition with immobilised ligand | 1 µM | 36%
N[C@H]1CCN(c2nccc(-c3cnn4ncccc34)n2)C1 | binding | 1 µM | 80%
O=C(NCC1CCOCC1)c1n[nH]cc1NC(=O)c1c(F)cccc1F | binding, competition with immobilised ligand | 1 µM | 77%
CN(C)c1nccc(-c2cnc3ncccn23)n1 | binding | 1 µM | 100%
O=C1NC(c2ccccn2)Sc2ccccc21 (centres unmarked) | cell-free assay, competition with immobilised ligand | 1 µM | 75%
COc1cnc(Nc2cccc(S(N)(=O)=O)c2)nc1N1CCN(c2ccccc2)C(=O)C1 | binding, competition with immobilised ligand | 1 µM | 92%
COc1ccnn2ncc(-c3ccnc(N(C)C)n3)c12 | binding | 1 µM | 87%
Cc1cnc(Nc2ccc(C(=O)N3CCC(N4CCCC4)CC3)cc2)nc1-c1cc2ccccc2s1 | binding, competition with immobilised ligand | 1 µM | 50%
CNC(=O)[C@@H]1CC[C@@H](n2c(-c3ccc4cnccc4c3)nc3ccc(C(=O)NCc4cccc(C(N)=O)c4)cc32)C1 | binding, competition with immobilised ligand | 1 µM | 90%
Cc1nc(N2CC[C@@H](O)C2)ncc1-c1cc(C(F)(F)F)cc2[nH]ncc12 | binding, competition with immobilised ligand | 1 µM | 77%
CN(C)c1nccc(-c2cnn3ncccc23)n1 | binding | 1 µM | 89%
C=CC(=O)N1CCC(C(=O)NCC(=O)N2CCN(c3nc(-c4cnc(N)nc4C(F)F)nc(N4CCOCC4)n3)CC2)CC1 | binding, competition with immobilised ligand | 1 µM | 90%
